Each structure is given as a SMILES string. Calls of active or inactive are those of the source. No cut-off for these calls is given here. Where only a bound is given, the exact number is not on record here.

Series [1] in a line: Cytotoxicity against HEK293 cells assessed as cell growth inhibition measured after 72 hrs by resazurin dye based fluorescence assay relative to IC50. The following applies: human. In kind it is toxicity. Put shortly: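 HEK293 cells grown in DMEM with 10% FBS and exposed to compound for 72 h at 37 °C, 5% CO2. Medium was then replaced with 44 μM resazurin, incubated 5–6 h more, and fluorescence read at 530/595 nm. Top concentration 80 μM. Curves were duplicate, 11-point dose response.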

Series [2] is described as follows: Selectivity index, ratio of IC50 for HEK293 cells to IC50 for antiplasmodial activity against ring stage chloroquine-sensitive Plasmodium falciparum 3D7. In kind it is toxicity, cell-based. The following applies: human, read-out: Ratio IC50. Put shortly: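 SI is HEK293 IC50 divided by P. falciparum 3D7 IC50. Parasites were sorbitol-synchronized twice, and rings were exposed 72 h at 37 °C (90% N2, 5% CO2, 5% O2), then DAPI-stained and imaged confocally. […] Where no accurate HEK293 IC50 was obtained, a relative IC50 or the top concentration was used and SI reported as a bound.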

In series [3] the test system is DNA. In words: Binding affinity to 5'-CGCATATATGCG-3' DNA (unknown origin) assessed as bound as dimer [DS + 2 M] in charge states 5- and 4- at 100 uM by native mass spectrometry. Format: nucleic-acid assay. Put shortly:
(§1)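 Final sample: 9 μM DNA, 100 μM KCl, 100 μM S-MGB, 1% DMSO in 150 mM ammonium acetate pH 7. DNA with 1% DMSO and no ligand served as control. Sprayed in negative mode at 1.0–1.2 kV. Free, monomer- and dimer-bound DS species were read by charge state.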

Series [4] concerns DNA. Nature of the series: Binding affinity to 5'-CGCATATATGCG-3' DNA (unknown origin) assessed as bound as monomer [DS + 1 M] in charge states 5- at 100 uM by native mass spectrometry. In kind it is nucleic-acid assay. Put shortly:
as §1

The nature of series [5]: Selectivity ratio of IC50 for antiplasmodial activity against ring stage chloroquine-resistant Plasmodium falciparum Dd2 to IC50 for antiplasmodial activity against ring stage chloroquine-sensitive Plasmodium falciparum 3D7. Format: functional. Put shortly: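 Ring-stage P. falciparum Dd2 and 3D7, twice sorbitol-synchronised, in RPMI-1640 with 25 mM HEPES, 5% human AB serum, Albumax II, hypoxanthine. Exposed 72 h at 37 °C (90% N2/5% CO2/5% O2), 11-point dose response. DAPI stain, confocal imaging, % inhibition against in-plate controls, four-parameter IC50. Two independent duplicate runs. Ratio is Dd2 IC50/3D7 IC50.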

In series [6] the test system is DNA. In words: Binding affinity to 5'-CGCATATATGCG-3' DNA (unknown origin) assessed as appearance of small m/z peak corresponding to free ds DNA oligo at 100 uM by native mass spectrometry. In kind it is nucleic-acid assay. Put shortly: as §1

`Cn1cc(NC(=O)c2cc(NC(=O)c3ccc(/C=C/c4ccc5nsnc5c4)cc3)cn2C)cc1C(=O)NCCN1CCOCC1`: in series [1], the IC50 at 72 h turned out to be 11 µM.
For the compound `Cn1cc(NC(=O)c2cc(NC(=O)c3ccc(/C=C/c4ccc(F)cc4)cc3)cn2C)cc1C(=O)NCCC(=N)N`, the IC50 at 72 h in series [1] amounted to 40 µM.
As for `Cn1cc(NC(=O)c2cc(NC(=O)c3ccc(/C=C/c4ccncc4)cc3)cn2C)cc1C(=O)NCCC(=N)N`, the selectivity ratio in series [2] is greater than 613. Also, in the series on DNA [3], the outcome was Active. Further, the outcome in the series with DNA [4] was inactive. Further, the IC50 at 72 h in series [1] came to 40 µM.
Turning to `COc1ccc(/C=C/c2ccc(C(=O)Nc3cc(C(=O)Nc4cc(C(=O)NCCC(=N)N)n(C)c4)n(C)c3)cc2)cc1.O=C(O)C(F)(F)F`, the “Ratio IC50” value in series [5] worked out at 1.4. The IC50 at 72 h in series [1] stood at 40 µM.
In the case of `COc1cccc(/C=C/c2ccc(C(=O)Nc3cc(C(=O)Nc4cc(C(=O)NCCCN(C)C)n(C)c4)n(C)c3)cc2)c1`, the selectivity ratio in series [2] is greater than 195. Besides, in series [1], the IC50 at 72 h was determined as 35 µM.
For `Cn1cc(NC(=O)c2cc(NC(=O)c3ccc(/C=C/c4cccc(F)c4)cc3)cn2C)cc1C(=O)NCCC(=N)N`, the IC50 at 72 h in series [1] is 40 µM.
Turning to `Cn1cc(NC(=O)c2cc(NC(=O)c3ccc(NC(=O)c4cccc(F)c4)cc3)cn2C)cc1C(=O)NCCC(=N)N`, in series [1], the 50% inhibitory concentration (IC50) at 72 h worked out at 40 µM.
`CN(C)CCCNC(=O)c1cc(NC(=O)c2cc(NC(=O)c3cc(NC(=N)c4cc5ccccc5cn4)cn3C)cn2C)cn1C`: in series [1], the IC50 at 72 h worked out at 21 µM.
On to `Cn1cc(NC(=O)c2cc(NC(=O)c3ccc(/C=C/C(=O)Nc4ccccc4O)cc3)cn2C)cc1C(=O)NCCC(=N)N`, for which, in series [1], the IC50 at 72 h is 40 µM.
Still for that read-out and setting: next, `CC(C)CCn1cc(NC(=O)c2cc(NC(=O)c3cc(NC(=N)c4cc5ccccc5cn4)cn3C)cn2C)cc1C(=O)NCCCN(C)C`: 40 µM.
With `CCc1nc(N)nc(N)c1-c1ccc(Cl)cc1` [PYRIMETHAMINE], the “Ratio IC50” value in series [5] is on record as greater than 29740.
On to `Cn1cc(NC(=O)c2cc(NC(=O)c3ccc(/C=C/c4ccc(C(F)(F)F)cc4)cc3)cn2C)cc1C(=O)NCCN1CCOCC1`, for which, in series [1], the IC50 at 72 h came to 40 µM.
On to `COc1cccc(/C=C/c2ccc(C(=O)Nc3cc(C(=O)Nc4cc(C(=O)NCCC(=N)N)n(C)c4)n(C)c3)cn2)c1`, for which the selectivity ratio in series [2] is greater than 336. The result with DNA [3] was Active. Besides, in the series on DNA [4], the result was inactive. Also, the IC50 at 72 h in series [1] is 45 µM.
Turning to `COc1cccc(/C=C/c2ccc(C(=O)Nc3cc(C(=O)Nc4cc(C(=O)NCCN(C)C)n(C)c4)n(C)c3)cc2)c1`, in series [1], the IC50 at 72 h was found to be 20 µM.
The same measure, in the same setting: the same measure for `CC(C)CCc1sc(NC(=O)c2cc(NC(=O)c3cc(NC(=O)c4cccc(F)c4)cn3C)cn2C)nc1C(=O)NCCCN(C)C`: 40 µM.
As for `Cn1cc(NC(=O)c2cc(NC(=O)c3ccc(NC(=O)c4ccc(F)cc4)cc3)cn2C)cc1C(=O)NCCC(=N)N`, the IC50 at 72 h in series [1] came to 35 µM.
For the compound `Cn1cc(NC(=O)c2cc(NC(=O)c3ccc(/C=C/c4ccc5ccccc5c4)cc3)cn2C)cc1C(=O)NCCC(=N)N`, the selectivity ratio in series [2] is greater than 265. In addition, the result with DNA [3], in the series on DNA [4] and with DNA [6] was Active. In series [1], the IC50 at 72 h worked out at 80 µM.

The values are drawn from ChEMBL document CHEMBL6114936, “S-MGBs bearing amidine tail groups are potent, selective antiplasmodial agents” (RSC Med Chem, 2025).
